ChEMBL document CHEMBL3861960, “Leoligin, the Major Lignan from Edelweiss (Leontopodium nivale subsp. alpinum), Promotes Cholesterol Efflux from THP-1 Macrophages” (J Nat Prod, 2016)
Activity calls are given as the source filed them. The calls are words filed in the database; no cut-off is given here.

Tests used:
[1] = test system: THP-1; assay: Effect on GOLGA5 protein expression in human THP1 cells at 10 uM after 24 hrs by proteome analysis relative to control; type: functional
In short: (§1)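 PMA-differentiated THP-1 macrophages given 10 μM compound or DMSO for 24 h, then lysed in TRIzol. Proteins reduced with DTT, alkylated with iodoacetamide, digested with trypsin (1:50 w/w) for 16 h at 30 °C. Biological replicates pooled, analysed by LC-MS/MS on an Orbitrap Velos Pro with a 4 h gradient, FDR ≤0.05. Only unique peptides used; log2 peptide ratios averaged per protein and tested by one-sample t test versus vehicle.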

[2] = test system: THP-1; assay: Effect on NCSTN protein expression in human THP1 cells at 10 uM after 24 hrs by proteome analysis relative to control; type: functional; in short: as §1
[3] = test system: THP-1; assay: Effect on SPCS1 protein expression in human THP1 cells at 10 uM after 24 hrs by proteome analysis relative to control; type: functional; in short: as §1
[4] = test system: THP-1; assay: Effect on CELSR3 protein expression in human THP1 cells at 10 uM after 24 hrs by proteome analysis relative to control; type: functional; in short: as §1
[5] = test system: THP-1; assay: Effect on TOMM20 protein expression in human THP1 cells at 10 uM after 24 hrs by proteome analysis relative to control; type: functional; in short: as §1
[6] = test system: THP-1; assay: Effect on CPA3 protein expression in human THP1 cells at 10 uM after 24 hrs by proteome analysis relative to control; type: functional; in short: as §1
[7] = Upregulation of ABCG1 protein expression in human THP1 cells at 10 uM after 24 hrs by Western blot method; type: functional, cell-based; conditions: THP-1
In short: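 PMA-differentiated THP-1 macrophages (200 nM PMA, 72 h) exposed to 10 μM agent or DMSO vehicle for 24 h. Lysis in NP40 buffer with protease inhibitors, then Bradford protein assay. 20 μg protein run on SDS-PAGE, blotted to PVDF and probed with anti-ABCG1, β-actin as reference. ECL band densitometry from four independent experiments.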

[8] = test system: THP-1; assay: Effect on RAB4A protein expression in human THP1 cells at 10 uM after 24 hrs by proteome analysis relative to control; type: functional; in short: as §1
[9] = test system: THP-1; assay: Effect on PTPRC protein expression in human THP1 cells at 10 uM after 24 hrs by proteome analysis relative to control; type: functional; in short: as §1
[10] = test system: THP-1; assay: Effect on MGA protein expression in human THP1 cells at 10 uM after 24 hrs by proteome analysis relative to control; type: functional; in short: as §1
[11] = test system: THP-1; assay: Effect on HIST1H2AB protein expression in human THP1 cells at 10 uM after 24 hrs by proteome analysis relative to control; type: functional; in short: as §1
[12] = test system: THP-1; assay: Effect on DNHD1 protein expression in human THP1 cells at 10 uM after 24 hrs by proteome analysis relative to control; type: functional; in short: as §1
[13] = test system: THP-1; assay: Effect on NBEA protein expression in human THP1 cells at 10 uM after 24 hrs by proteome analysis relative to control; type: functional; in short: as §1
[14] = test system: THP-1; assay: Effect on OR1M1 protein expression in human THP1 cells at 10 uM after 24 hrs by proteome analysis relative to control; type: functional; in short: as §1
[15] = test system: THP-1; assay: Effect on TARBP1 protein expression in human THP1 cells at 10 uM after 24 hrs by proteome analysis relative to control; type: functional; in short: as §1
[16] = Upregulation of ABCA1 mRNA expression in human THP1 cells at 10 uM after 24 hrs by qPCR method relative to control; type: functional, cell-based; conditions: THP-1
In short: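 THP-1 macrophages treated for 24 h with 10 μM compound, 10 μM pioglitazone or DMSO. Total RNA extracted and converted to cDNA; ABCA1 or ABCG1 measured by SYBR Green qPCR and expressed relative to 18S. Mean ± SD of four independent experiments; one-way ANOVA with Bonferroni test against DMSO.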

[17] = test system: THP-1; assay: Induction of 1% human plasma-mediated cholesterol efflux from [3H]-cholesterol labeled human THP1 cells at 10 uM preincubated for 24 hrs followed by 1% human plasma addition measured after 6 hrs by scintillation counting method; type: functional
In short: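 Differentiated THP-1 macrophages loaded with [3H]-cholesterol for 24 h in the presence of compound, or pioglitazone 10 μM as positive control. Medium then replaced with serum-free RPMI containing compound, with or without acceptor (10 μg/mL apo A1 or 1% human plasma from fasted volunteers), for 6 h. Efflux % = extracellular/total cpm with acceptor minus without acceptor, ×100, by scintillation counting. Three independent experiments.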

[18] = test system: THP-1; assay: Effect on ART4 protein expression in human THP1 cells at 10 uM after 24 hrs by proteome analysis relative to control; type: functional; in short: as §1
[19] = Upregulation of ABCA1 protein expression in human THP1 cells at 10 uM after 24 hrs by Western blot method; type: functional, cell-based; conditions: THP-1
In short: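 THP-1 macrophages treated for 24 h with 10 μM compound, 10 μM pioglitazone or DMSO, then lysed in NP40 buffer (150 mM NaCl, 50 mM HEPES pH 7.4, 1% NP40) with protease and phosphatase inhibitors. 20 μg protein separated by SDS-PAGE and immunoblotted for ABCA1 with β-actin, ECL detection. Densitometry from four independent experiments.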

[20] = test system: THP-1; assay: Effect on MYL12A protein expression in human THP1 cells at 10 uM after 24 hrs by proteome analysis relative to control; type: functional; in short: as §1
[21] = test system: THP-1; assay: Effect on SHMT1 protein expression in human THP1 cells at 10 uM after 24 hrs by proteome analysis relative to control; type: functional; in short: as §1
[22] = test system: THP-1; assay: Effect on CUL7 protein expression in human THP1 cells at 10 uM after 24 hrs by proteome analysis relative to control; type: functional; in short: as §1
[23] = test system: THP-1; assay: Effect on PAIP2 protein expression in human THP1 cells at 10 uM after 24 hrs by proteome analysis relative to control; type: functional; in short: as §1
[24] = test system: THP-1; assay: Effect on CYP1B1 protein expression in human THP1 cells at 10 uM after 24 hrs by proteome analysis relative to control; type: functional; in short: as §1
[25] = test system: THP-1; assay: Effect on SDE2 protein expression in human THP1 cells at 10 uM after 24 hrs by proteome analysis relative to control; type: functional; in short: as §1

C/C=C(/C)C(=O)OC[C@H]1[C@@H](Cc2ccc(OC)c(OC)c2)CO[C@@H]1c1ccc(OC)c(OC)c1
fold change (FC) [1]: 2.3
fold change (FC) [2]: 1.7
fold change (FC) [3]: 1.6
fold change (FC) [4]: 1.6
fold change (FC) [5]: 1.6
fold change (FC) [6]: 1.7
Activity [7]: Active
fold change (FC) [8]: 1.9
fold change (FC) [9]: 1.7
fold change (FC) [10]: 1.7
fold change (FC) [11]: 0.6
fold change (FC) [12]: 0.6
fold change (FC) [13]: 1.6
fold change (FC) [14]: 2
fold change (FC) [15]: 0.6
fold change (FC) [16]: 2.4
Activity [17]: Active
fold change (FC) [18]: 1.6
Activity [19]: Active
fold change (FC) [20]: 2.2
fold change (FC) [21]: 1.8
fold change (FC) [22]: 0.6
fold change (FC) [23]: 1.7
fold change (FC) [24]: 1.6
fold change (FC) [25]: 0.6
